Variants at the floor of the assay were thinned out. Some results are limits rather than exact numbers.

B1: tRNA (parent)
chain: GUUCCGUUGGCGUAAUGGUAACGCGUCUCCCUCCUAAGGAGAAGACUGCGGGUUCGAGUCCCGUACGGAACG

The variants in the series derive from B1. Kind of series: yeast fitness relative to wild type (ratio to wild type); higher = fitter; tRNA-Arg(CCU), competitive growth, 37 C, YPD. Summed up:
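For this measurement, the tRNA-Arg(CCU) gene was varied by chemical synthesis at a 3% per-site mutation rate across 69 sites, and each variant was placed at the native genomic locus in Saccharomyces cerevisiae. The pooled strains went through a 24-hour competition in YPD at 37°C in six parallel replicates, with amplicons from start and end populations read by 100-nucleotide paired-end sequencing. Darwinian fitness relative to wild type followed from the change in each genotype's frequency. Genotypes needed ≥ 100 starting reads, and estimates < 0.5 were set to 0.5.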
As to GUUCCGUUGGCGUAAUGGUAACGCGUCUCCCUCCUAAGGAGAAGGCUGCGGGUUCGAGUCCCAUACGAAACG [A45G G63A G68A], the yeast fitness came to 0.536.
GUUCCGUUGGCGUAAUGGUAACGCGUCUCCCUCCUAAGGAGAAGUCUGCGGGUUCGGGUCCCGUACAGAACG [A45U A57G G67A]: the yeast fitness was 0.598.
As for GUUCCGUUGGCGUAAUGGUAACGCGUCUCCCUCCUAAGGAGAAGUUUGCGGGUUCGUGUCCCGUACGGAACG [A45U C46U A57U], the yeast fitness came to 0.539.
As to GUUCCGUUGGCGUAAUGGUAACGCGUCUCCCUCCUAAGGAGAAGUGUGCGGGUUCGAGUACCGUACGGAACG [A45U C46G C60A], the yeast fitness was 0.557.
As for GUUCCGUUGGCGUAAUGGUAACGCGUCUCCCUCCUAAGGAGAAGGCUGGGGGUUCGAGUCCCGUCCGGAACG [A45G C49G A65C], the yeast fitness is no more than 0.5.
For GUUCCGUUGGCGUAAUGGUAACGCGUCUCCCUCCUAAGGAGAAGGCUGCGGGUUCGAAUCCCAUACGGAACG [A45G G58A G63A], the yeast fitness turned out to be 0.727.
As for GUUCCGUUGGCGUAAUGGUAACGCGUCUCCCUCCUAAGGAGAAGUCUGCGGGUUCGAGUCCAGUACGGAACG [A45U C62A], the yeast fitness amounted to 0.655.
With GUUCCGUUGGCGUAAUGGUAACGCGUCUCCCUCCUAAGGAGAAGUCUGCGGGUUUGAGUCCCGUACGGGACG [A45U C55U A69G], the yeast fitness is no more than 0.5.
Take GUUCCGUUGGCGUAAUGGUAACGCGUCUCCCUCCUAAGGAGAAGUAUGCGGGUUCGAGUGCCGUACGGAACG [A45U C46A C60G]: the yeast fitness was 0.521.
For the variant GUUCCGUUGGCGUAAUGGUAACGCGUCUCCCUCCUAAGGAGAAGUCUGCGGGUUCGAGUCCCAUACGGAACG [A45U G63A], the yeast fitness came to 0.843.
Regarding GUUCCGUUGGCGUAAUGGUAACGCGUCUCCCUCCUAAGGAGAAGGCUGCGGGGUCGAGUCCCGUACGGAACG [A45G U53G], the yeast fitness amounted to 0.586.
GUUCCGUUGGCGUAAUGGUAACGCGUCUCCCUCCUAAGGAGAAGGCAGCGGGUUCGAGUCCCGUACGGAACG [A45G U47A]: the yeast fitness is 0.91.
On to GUUCCGUUGGCGUAAUGGUAACGCGUCUCCCUCCUAAGGAGAAGGCUGCGGGUUCCAGUCCCGUACGGAACG [A45G G56C], for which the yeast fitness came out at 0.604.
For GUUCCGUUGGCGUAAUGGUAACGCGUCUCCCUCCUAAGGAGAAGGCUGGGGGUUCGAGUCCCGUACGGAACG [A45G C49G], the yeast fitness was determined as 0.712.
As to GUUCCGUUGGCGUAAUGGUAACGCGUCUCCCUCCUAAGGAGAAGGCUGUGGGUUCGAGUCCCGUACGGAACG [A45G C49U], the yeast fitness is 0.941.
For GUUCCGUUGGCGUAAUGGUAACGCGUCUCCCUCCUAAGGAGAAGUCUGCGGGUUUGAGUCCCGUACGGAACG [A45U C55U], the yeast fitness is 0.743.
On to GUUCCGUUGGCGUAAUGGUAACGCGUCUCCCUCCUAAGGAGAAGGCUACGGGUUCGAGUCCCGUACGGAACG [A45G G48A], for which the yeast fitness was determined as 1.1.
The same measure for GUUCCGUUGGCGUAAUGGUAACGCGUCUCCCUCCUAAGGAGAAGUCUGCGGGUUUGAGUCCCGUACGGACCG [A45U C55U A70C]: 0.589; for GUUCCGUUGGCGUAAUGGUAACGCGUCUCCCUCCUAAGGAGAAGGCUGCGGGUUCGAGUCACGUACGGAGCG [A45G C61A A70G]: 0.55; for GUUCCGUUGGCGUAAUGGUAACGCGUCUCCCUCCUAAGGAGAAGUUCGCGGGUUCGAGUCCCGCACGGAACG [A45U C46U U47C U64C]: 0.988.
For the variant GUUCCGUUGGCGUAAUGGUAACGCGUCUCCCUCCUAAGGAGAAGUCUGCAGGUUCGAGUCCCGUACGCUACG [A45U G50A G68C A69U], the yeast fitness was no more than 0.5.
The same measure for GUUCCGUUGGCGUAAUGGUAACGCGUCUCCCUCCUAAGGAGAAGGCUGCGGGUUCAAGACCCGUACGGAACG [A45G G56A U59A]: no more than 0.5; for GUUCCGUUGGCGUAAUGGUAACGCGUCUCCCUCCUAAGGAGAAGGAUGCGGGUUCGAGUCCCGUACGGUACG [A45G C46A A69U]: 0.768; for GUUCCGUUGGCGUAAUGGUAACGCGUCUCCCUCCUAAGGAGAAGUCUGCGGGUUCGCGUCCCGUACGGAACG [A45U A57C]: 0.617.
For GUUCCGUUGGCGUAAUGGUAACGCGUCUCCCUCCUAAGGAGAAGGCUGCGGGUUCGAGUCCCGUAUGGAACG [A45G C66U], the yeast fitness was 0.952.
For GUUCCGUUGGCGUAAUGGUAACGCGUCUCCCUCCUAAGGAGAAGUCUGUGGGUUCGAGUCGCGUACGGAACG [A45U C49U C61G] the value was 0.582.
For GUUCCGUUGGCGUAAUGGUAACGCGUCUCCCUCCUAAGGAGAAGUCUGCGGGUUCGAGUCCCGUGCUGGACG [A45U A65G G67U A69G], the yeast fitness is no more than 0.5.
As to GUUCCGUUGGCGUAAUGGUAACGCGUCUCCCUCCUAAGGAGAAGUCUGCGGGUUCGAGUCCCGUAUGAAACG [A45U C66U G68A], the yeast fitness stood at 0.665.
Turning to GUUCCGUUGGCGUAAUGGUAACGCGUCUCCCUCCUAAGGAGAAGUGUGCGGAUUCGAGUCCCGUACGGAACG [A45U C46G G52A], the yeast fitness is 0.578.
GUUCCGUUGGCGUAAUGGUAACGCGUCUCCCUCCUAAGGAGAAGGCUGCGGGUUCGACUCCCGUACGGAACG [A45G G58C]: the yeast fitness was found to be 0.958.
In the case of GUUCCGUUGGCGUAAUGGUAACGCGUCUCCCUCCUAAGGAGAAGUCUGCGGGUUCCGGUCCCGUACGUAACG [A45U G56C A57G G68U], the yeast fitness was no more than 0.5.
For GUUCCGUUGGCGUAAUGGUAACGCGUCUCCCUCCUAAGGAGAAGGCUGCCGGUUCGAGUCCCGUACGGAACG [A45G G50C] the value was 0.637; for GUUCCGUUGGCGUAAUGGUAACGCGUCUCCCUCCUAAGGAGAAGUCUGCGGGUUCGAGUGCCGUAAGGAACG [A45U C60G C66A], no more than 0.5.
As for GUUCCGUUGGCGUAAUGGUAACGCGUCUCCCUCCUAAGGAGAAGUCUGCGGGUUCGAGUCCCGUUCGGAACG [A45U A65U], the yeast fitness was 0.959.
Regarding GUUCCGUUGGCGUAAUGGUAACGCGUCUCCCUCCUAAGGAGAAGUCUGCGGGUUCGAGUCCCGUGCGGAACG [A45U A65G], the yeast fitness was found to be 0.947.
For GUUCCGUUGGCGUAAUGGUAACGCGUCUCCCUCCUAAGGAGAAGUCUGGGGGUUCGAGUCCCGUACGGACCG [A45U C49G A70C] the value was 0.65; for GUUCCGUUGGCGUAAUGGUAACGCGUCUCCCUCCUAAGGAGAAGUCUGCGCGUUCGAGUCCCGUACGGAACG [A45U G51C], 0.538.
